Laboratory results reported in ChEMBL document CHEMBL2146394, “Design and synthesis of pyrrolo[3,2-d]pyrimidine HER2/EGFR dual inhibitors: improvement of the physicochemical and pharmacokinetic profiles for potent in vivo anti-tumor efficacy” (Bioorg Med Chem, 2012).

Experiments:
[1] = Apparent permeability across basolateral to apical side in human Caco2 cells at 10 umol/L; assay type: ADME, cell-based; conditions: Caco-2
How it was run: (§1)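 Confluent Caco-2 monolayers on collagen-coated polycarbonate Transwell membranes. HBSS with 10 mmol/L HEPES, 15 mmol/L glucose and 1% BSA, pH 7.3–7.5. Compound dosed at 10 µmol/L apically (A→B) or basolaterally (B→A), 37 °C, 5% CO₂. Receivers sampled at 1 and 2 h; LC/MS/MS. Papp from receiver concentration slope; duplicates.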

[2] = test system: BT-474; assay: Antitumor activity against human BT474 cells xenografted in BALB/c nu/nu mouse at 100 mg/kg, po bid administered 14 days measured on day 31 relative to control; assay type: functional
How it was run: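 BT-474 xenografts: 1×10⁷ cells in Matrigel implanted subcutaneously into the right flank of female BALB/c nu/nu mice. Estradiol dipropionate 0.25 mg given intramuscularly on days 0 and 7. Tumours of 200–300 mm³ used. Dosing 100 mg/kg orally bid in 0.5% methylcellulose for 14 days. Volume a×b²/2 by calipers. T/C (%) compared at day 31.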

[3] = test system: BT-474; assay: Growth inhibition of HER2 over-expressing human BT474 cells after 5 days; assay type: functional; conditions: BT-474, 120 h
How it was run: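 BT-474 cells kept in RPMI 1640 with 10% heat-inactivated FBS. Seeded at 3×10⁴ cells/well and allowed to attach overnight. Treated continuously with compound for 5 days. Live cells counted with a particle analyzer; GI₅₀ derived.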

[4] = Apparent permeability across apical to basolateral side in human Caco2 cells at 10 umol/L; assay type: ADME, cell-based; conditions: Caco-2; how it was run: as §1
[5] = Metabolic stability in human hepatic microsomes at 1 umol/L after 20 mins; assay type: ADME; conditions: liver microsomes, read-out: Stability
How it was run: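 Human liver microsomes (0.2 mg/mL protein) with 1 µmol/L compound in 50 mmol/L phosphate pH 7.4 plus an NADPH-generating system (glucose-6-phosphate, β-NADP⁺, G6PDH, MgCl₂). Incubated at 37 °C for 0 and 20 min, stopped with acetonitrile, duplicates. Remaining compound measured by HPLC with photodiode array detection.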

[6] = target: Tyrosine-protein kinase CSK (Homo sapiens, UniProt P41240); assay: Inhibition of CSK after 5 mins
How it was run: (§2)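 AlphaScreen tyrosine kinase assay: 50 mmol/L Tris-HCl pH 7.5, 5 mmol/L MnCl₂, 5 mmol/L MgCl₂, 0.01% Tween-20, 2 mmol/L DTT, biotinylated poly-Glu-Tyr (4:1), kinase-optimized enzyme, ATP and time (5–60 min). Seven compound concentrations, 0.01–10000 nmol/L, preincubated 5 min at room temperature. Stopped with EDTA plus streptavidin donor and PY-100 or PT66 acceptor beads; read after >12 h in the dark. Controls: no compound; no ATP.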

[7] = target: Vascular endothelial growth factor receptor 2 (Homo sapiens, UniProt P35968); assay: Inhibition of N-terminal FLAG-tagged VEGFR2 cytoplasmic domain expressed in baculovirus after 5 mins; how it was run: as §2
[8] = target: Inhibitor of nuclear factor kappa-B kinase subunit beta (Homo sapiens, UniProt O14920); assay: Inhibition of C-terminal FLAG-tagged IKKbeta expressed in baculovirus after 5 mins by scintillation counter
[9] = target: Dual specificity protein kinase TTK (Homo sapiens, UniProt P33981); assay: Inhibition of N-terminal FLAG-tagged TTK expressed in baculovirus after 5 mins by scintillation counter
[10] = Antitumor activity against human 4-1ST cells xenografted in BALB/c nu/nu mouse at 50 mg/kg, po bid administered 14 days measured on day 31 relative to control; assay type: functional
How it was run: (§3)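 4-1ST human gastric tumour tissue from donor animals minced and implanted subcutaneously in nude mice or nude rats. Tumours of 200–300 mm³ used. Compounds in 0.5% (w/v) methylcellulose given orally twice daily at 10 mL/kg for 14 days; control got vehicle. Doses expressed as salt-free. Caliper volume (a×b²/2) measured blind 2–3 times weekly. T/C (%) versus control; five mice or eight rats per group.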

[11] = target: Protein kinase C theta type (Homo sapiens, UniProt Q04759); assay: Inhibition of N-terminal FLAG-tagged PKCtheta expressed in baculovirus after 5 mins by scintillation counter
[12] = target: T1, Tyrosine-protein kinase Lyn (Homo sapiens, UniProt P07948); assay: Inhibition of LYN B after 5 mins; how it was run: as §2
T1 sequence (P07948 whole entry): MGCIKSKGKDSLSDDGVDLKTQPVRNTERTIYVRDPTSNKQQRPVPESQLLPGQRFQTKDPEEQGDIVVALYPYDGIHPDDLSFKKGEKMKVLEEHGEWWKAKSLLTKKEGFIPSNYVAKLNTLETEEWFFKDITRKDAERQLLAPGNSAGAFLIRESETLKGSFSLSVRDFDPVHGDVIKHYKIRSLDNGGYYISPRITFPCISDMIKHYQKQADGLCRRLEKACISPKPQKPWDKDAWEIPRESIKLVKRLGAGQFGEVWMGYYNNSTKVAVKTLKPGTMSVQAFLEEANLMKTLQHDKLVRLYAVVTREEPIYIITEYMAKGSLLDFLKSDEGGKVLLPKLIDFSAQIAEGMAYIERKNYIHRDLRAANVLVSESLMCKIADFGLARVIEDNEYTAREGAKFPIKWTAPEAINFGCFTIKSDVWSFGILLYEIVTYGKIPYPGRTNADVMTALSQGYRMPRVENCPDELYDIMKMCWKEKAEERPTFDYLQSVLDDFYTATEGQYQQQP

[13] = target: Dual specificity mitogen-activated protein kinase kinase 1 (Homo sapiens, UniProt Q02750); assay: Inhibition of N-terminal GST-tagged MEK1 after 5 mins by scintillation counter
[14] = target: Proto-oncogene tyrosine-protein kinase Src (Homo sapiens, UniProt P12931); assay: Inhibition of Src after 5 mins; how it was run: as §2
[15] = target: Vascular endothelial growth factor receptor 1 (Homo sapiens, UniProt P17948); assay: Inhibition of VEGFR1 after 5 mins; how it was run: as §2
[16] = target: T1, Tyrosine-protein kinase Lyn; assay: Inhibition of LYN A after 5 mins; how it was run: as §2
[17] = target: Serine/threonine-protein kinase B-raf (Homo sapiens, UniProt P15056); assay: Inhibition of N-terminal FLAG-tagged B-raf expressed in baculovirus after 5 mins by scintillation counter
[18] = target: Mast/stem cell growth factor receptor Kit (Homo sapiens, UniProt P10721); assay: Inhibition of c-kit after 5 mins; how it was run: as §2
[19] = target: Mitogen-activated protein kinase 3 (Homo sapiens, UniProt P27361); assay: Inhibition of N-terminal FLAG-tagged ERK1 expressed in baculovirus after 5 mins by scintillation counter
[20] = target: Fibroblast growth factor receptor 3 (Homo sapiens, UniProt P22607); assay: Inhibition of FGFR3 after 5 mins; how it was run: as §2
[21] = target: Glycogen synthase kinase-3 beta (Homo sapiens, UniProt P49841); assay: Inhibition of N-terminal FLAG-tagged GSK3beta expressed in baculovirus after 5 mins by scintillation counter
[22] = Antitumor activity against human 4-1ST cells xenografted in F344/N jcl-rnu rat at 25 mg/kg, po bid administered 14 days measured on day 31 relative to control; assay type: functional; how it was run: as §3
[23] = target: Hepatocyte growth factor receptor (Homo sapiens, UniProt P08581); assay: Inhibition of c-Met after 5 mins; how it was run: as §2
[24] = target: Serine/threonine-protein kinase PLK1 (Homo sapiens, UniProt P53350); assay: Inhibition of N-terminal FLAG-tagged PLK1 expressed in baculovirus after 5 mins by scintillation counter
[25] = target: Mitogen-activated protein kinase 8 (Homo sapiens, UniProt P45983); assay: Inhibition of N-terminal FLAG-tagged JNK1 expressed in baculovirus after 5 mins by scintillation counter
Chain of Mitogen-activated protein kinase 8 (P45983 whole entry): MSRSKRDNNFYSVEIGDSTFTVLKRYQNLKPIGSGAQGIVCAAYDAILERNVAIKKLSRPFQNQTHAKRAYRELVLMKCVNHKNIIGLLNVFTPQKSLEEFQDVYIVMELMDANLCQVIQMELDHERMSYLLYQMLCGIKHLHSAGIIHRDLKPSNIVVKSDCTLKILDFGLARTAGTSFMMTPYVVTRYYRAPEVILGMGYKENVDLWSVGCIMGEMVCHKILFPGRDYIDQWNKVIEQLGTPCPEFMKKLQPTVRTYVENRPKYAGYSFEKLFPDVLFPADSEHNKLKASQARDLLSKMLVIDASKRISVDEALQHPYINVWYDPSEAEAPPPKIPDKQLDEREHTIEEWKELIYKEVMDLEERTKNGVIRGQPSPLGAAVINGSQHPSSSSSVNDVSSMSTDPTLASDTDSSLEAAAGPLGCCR

[26] = target: Mitogen-activated protein kinase kinase kinase 1 (Homo sapiens, UniProt Q13233); assay: Inhibition of C-terminal FLAG-tagged MEKK expressed in baculovirus after 5 mins by scintillation counter
Chain of Mitogen-activated protein kinase kinase kinase 1 (Q13233 whole entry): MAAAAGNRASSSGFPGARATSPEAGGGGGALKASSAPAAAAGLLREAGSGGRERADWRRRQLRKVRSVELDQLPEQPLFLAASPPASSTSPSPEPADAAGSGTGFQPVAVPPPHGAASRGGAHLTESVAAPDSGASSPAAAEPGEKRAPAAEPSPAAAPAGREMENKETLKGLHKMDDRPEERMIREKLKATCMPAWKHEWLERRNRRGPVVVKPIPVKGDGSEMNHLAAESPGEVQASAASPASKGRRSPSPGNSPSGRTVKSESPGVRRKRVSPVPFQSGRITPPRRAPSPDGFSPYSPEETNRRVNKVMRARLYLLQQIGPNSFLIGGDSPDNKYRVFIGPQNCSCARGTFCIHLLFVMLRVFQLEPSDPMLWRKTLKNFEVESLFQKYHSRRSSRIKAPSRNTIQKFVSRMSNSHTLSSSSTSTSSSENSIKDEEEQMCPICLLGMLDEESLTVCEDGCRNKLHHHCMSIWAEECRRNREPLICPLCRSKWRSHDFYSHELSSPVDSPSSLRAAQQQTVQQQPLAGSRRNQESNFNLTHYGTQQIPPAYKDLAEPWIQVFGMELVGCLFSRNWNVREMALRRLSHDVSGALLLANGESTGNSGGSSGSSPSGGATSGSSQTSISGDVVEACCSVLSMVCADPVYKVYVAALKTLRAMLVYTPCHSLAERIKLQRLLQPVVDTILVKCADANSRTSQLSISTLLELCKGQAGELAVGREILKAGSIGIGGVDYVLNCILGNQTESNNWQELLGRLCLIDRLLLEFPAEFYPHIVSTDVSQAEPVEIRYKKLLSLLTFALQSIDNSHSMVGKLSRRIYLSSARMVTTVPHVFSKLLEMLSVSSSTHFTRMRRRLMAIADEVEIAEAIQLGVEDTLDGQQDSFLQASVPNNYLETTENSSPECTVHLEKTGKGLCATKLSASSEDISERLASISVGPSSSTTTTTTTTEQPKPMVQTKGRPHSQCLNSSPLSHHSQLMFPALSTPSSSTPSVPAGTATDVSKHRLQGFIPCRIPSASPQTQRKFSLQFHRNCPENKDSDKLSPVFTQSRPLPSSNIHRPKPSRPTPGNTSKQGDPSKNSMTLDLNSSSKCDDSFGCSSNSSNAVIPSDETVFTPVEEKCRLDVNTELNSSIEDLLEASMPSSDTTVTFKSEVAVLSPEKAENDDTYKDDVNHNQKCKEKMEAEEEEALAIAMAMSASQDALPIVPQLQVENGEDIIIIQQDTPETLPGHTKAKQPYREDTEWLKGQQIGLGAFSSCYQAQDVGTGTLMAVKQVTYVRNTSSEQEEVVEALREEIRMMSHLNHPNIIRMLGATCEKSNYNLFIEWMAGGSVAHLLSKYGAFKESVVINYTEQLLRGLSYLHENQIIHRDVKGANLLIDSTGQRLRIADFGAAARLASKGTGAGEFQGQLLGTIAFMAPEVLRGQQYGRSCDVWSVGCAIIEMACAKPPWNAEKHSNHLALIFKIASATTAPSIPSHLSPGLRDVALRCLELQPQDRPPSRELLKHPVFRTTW

[27] = target: Mitogen-activated protein kinase kinase kinase 7 (Homo sapiens, UniProt O43318); assay: Inhibition of N-terminal FLAG-tagged TAK1 expressed in baculovirus after 5 mins by scintillation counter
[28] = target: Cytoplasmic tyrosine-protein kinase BMX (Homo sapiens, UniProt P51813); assay: Inhibition of full length N-terminal FLAG-tagged BMX expressed in baculovirus after 5 mins; how it was run: as §2
[29] = target: Angiopoietin-1 receptor (Homo sapiens, UniProt Q02763); assay: Inhibition of TIE2 after 5 mins; how it was run: as §2
[30] = target: Fibroblast growth factor receptor 1 (Homo sapiens, UniProt P11362); assay: Inhibition of FGFR1 after 5 min; how it was run: as §2
Chain of Fibroblast growth factor receptor 1 (P11362 whole entry): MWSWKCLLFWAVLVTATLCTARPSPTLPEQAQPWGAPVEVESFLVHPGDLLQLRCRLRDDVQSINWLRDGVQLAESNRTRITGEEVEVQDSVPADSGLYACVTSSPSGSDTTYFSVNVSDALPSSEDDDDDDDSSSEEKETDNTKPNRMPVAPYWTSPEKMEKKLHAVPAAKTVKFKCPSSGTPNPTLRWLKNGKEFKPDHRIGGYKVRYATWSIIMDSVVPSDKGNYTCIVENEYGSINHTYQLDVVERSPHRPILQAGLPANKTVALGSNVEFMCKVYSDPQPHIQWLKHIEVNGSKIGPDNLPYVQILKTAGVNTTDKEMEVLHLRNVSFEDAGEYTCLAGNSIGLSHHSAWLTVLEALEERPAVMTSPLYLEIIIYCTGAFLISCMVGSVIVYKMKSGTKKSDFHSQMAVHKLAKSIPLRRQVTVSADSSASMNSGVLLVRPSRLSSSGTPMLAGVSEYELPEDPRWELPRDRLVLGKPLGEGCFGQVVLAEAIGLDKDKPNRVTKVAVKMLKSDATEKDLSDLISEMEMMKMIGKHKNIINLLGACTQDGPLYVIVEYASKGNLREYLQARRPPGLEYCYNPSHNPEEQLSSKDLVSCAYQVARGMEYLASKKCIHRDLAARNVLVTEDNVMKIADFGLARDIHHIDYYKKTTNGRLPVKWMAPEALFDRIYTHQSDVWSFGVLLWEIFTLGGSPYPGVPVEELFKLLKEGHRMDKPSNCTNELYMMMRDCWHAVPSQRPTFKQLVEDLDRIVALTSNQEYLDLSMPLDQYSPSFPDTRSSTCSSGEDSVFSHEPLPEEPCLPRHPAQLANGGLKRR

[31] = target: Dual specificity mitogen-activated protein kinase kinase 5 (Homo sapiens, UniProt Q13163); assay: Inhibition of N-terminal FLAG-tagged MEK5 expressed in baculovirus after 5 mins by scintillation counter
Chain of Dual specificity mitogen-activated protein kinase kinase 5 (Q13163 whole entry): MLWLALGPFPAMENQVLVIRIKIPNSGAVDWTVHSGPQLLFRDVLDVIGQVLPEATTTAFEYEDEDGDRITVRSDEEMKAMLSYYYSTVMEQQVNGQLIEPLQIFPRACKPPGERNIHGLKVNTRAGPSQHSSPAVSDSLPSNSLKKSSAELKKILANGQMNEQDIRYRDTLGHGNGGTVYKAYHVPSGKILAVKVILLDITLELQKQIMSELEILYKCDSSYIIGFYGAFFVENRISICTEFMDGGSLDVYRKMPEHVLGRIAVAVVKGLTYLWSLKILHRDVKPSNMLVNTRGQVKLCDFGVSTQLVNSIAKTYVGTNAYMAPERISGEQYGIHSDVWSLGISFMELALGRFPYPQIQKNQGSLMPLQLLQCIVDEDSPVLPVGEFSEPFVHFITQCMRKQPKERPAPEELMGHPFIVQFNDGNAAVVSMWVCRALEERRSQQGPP

[32] = Antitumor activity against human 4-1ST cells xenografted in BALB/c nu/nu mouse at 100 mg/kg, po bid administered 14 days measured on day 31 relative to control; assay type: functional; how it was run: as §3
[33] = target: Insulin-like growth factor 1 receptor (Homo sapiens, UniProt P08069); assay: Inhibition of IGF-1R after 5 mins; how it was run: as §2
[34] = target: Focal adhesion kinase 1 (Homo sapiens, UniProt Q05397); assay: Inhibition of full length N-terminal FLAG-tagged FAK expressed in baculovirus after 5 mins; how it was run: as §2
[35] = target: Mitogen-activated protein kinase kinase kinase 5 (Homo sapiens, UniProt Q99683); assay: Inhibition of N-terminal FLAG-tagged ASK1 expressed in baculovirus after 5 mins by scintillation counter
Chain of Mitogen-activated protein kinase kinase kinase 5 (Q99683 whole entry): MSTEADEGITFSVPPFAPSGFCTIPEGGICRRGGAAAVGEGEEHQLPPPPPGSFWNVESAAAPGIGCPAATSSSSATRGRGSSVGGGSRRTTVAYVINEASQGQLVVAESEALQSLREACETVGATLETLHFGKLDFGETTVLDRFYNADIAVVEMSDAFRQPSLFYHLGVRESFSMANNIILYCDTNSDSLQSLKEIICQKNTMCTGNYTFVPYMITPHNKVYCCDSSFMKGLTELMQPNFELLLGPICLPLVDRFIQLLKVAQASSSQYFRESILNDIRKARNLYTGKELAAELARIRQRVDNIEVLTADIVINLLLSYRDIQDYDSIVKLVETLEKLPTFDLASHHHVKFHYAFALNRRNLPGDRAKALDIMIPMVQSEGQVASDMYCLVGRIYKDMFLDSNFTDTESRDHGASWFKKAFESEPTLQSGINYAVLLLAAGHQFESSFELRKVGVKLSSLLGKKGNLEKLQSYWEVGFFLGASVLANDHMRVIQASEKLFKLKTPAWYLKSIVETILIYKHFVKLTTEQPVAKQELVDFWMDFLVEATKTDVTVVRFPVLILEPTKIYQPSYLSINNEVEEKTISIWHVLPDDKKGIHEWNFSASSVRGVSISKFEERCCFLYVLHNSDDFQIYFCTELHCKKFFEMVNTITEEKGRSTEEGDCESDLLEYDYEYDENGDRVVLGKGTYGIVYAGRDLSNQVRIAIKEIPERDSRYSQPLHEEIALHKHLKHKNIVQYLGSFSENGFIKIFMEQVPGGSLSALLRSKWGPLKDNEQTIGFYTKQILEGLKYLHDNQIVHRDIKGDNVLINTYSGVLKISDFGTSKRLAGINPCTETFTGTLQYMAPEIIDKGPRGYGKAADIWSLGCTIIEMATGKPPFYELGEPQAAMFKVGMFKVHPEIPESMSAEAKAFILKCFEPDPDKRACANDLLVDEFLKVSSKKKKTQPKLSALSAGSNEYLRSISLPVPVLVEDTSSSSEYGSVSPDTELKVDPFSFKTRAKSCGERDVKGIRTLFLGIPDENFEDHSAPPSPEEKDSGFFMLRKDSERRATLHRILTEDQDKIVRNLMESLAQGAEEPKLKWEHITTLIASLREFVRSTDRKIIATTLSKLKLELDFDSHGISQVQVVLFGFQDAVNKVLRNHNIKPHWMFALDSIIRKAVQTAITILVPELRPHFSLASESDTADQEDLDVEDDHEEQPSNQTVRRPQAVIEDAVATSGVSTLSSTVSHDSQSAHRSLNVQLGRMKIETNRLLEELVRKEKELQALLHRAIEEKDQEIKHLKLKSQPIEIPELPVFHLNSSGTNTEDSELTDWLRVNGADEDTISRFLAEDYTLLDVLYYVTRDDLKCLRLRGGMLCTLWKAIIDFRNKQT

[36] = Antitumor activity against human 4-1ST cells xenografted in F344/N jcl-rnu rat at 12.5 mg/kg, po bid administered 14 days measured on day 31 relative to control; assay type: functional; how it was run: as §3
[37] = target: Receptor tyrosine-protein kinase erbB-4 (Homo sapiens, UniProt Q15303); assay: Inhibition of HER4 cytoplasmic domain after 5 mins by scintillation counter
How it was run: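 HER4 cytoplasmic domain run as in the HER2/EGFR radiometric [γ-³²P]ATP filter assay: 5 min enzyme–compound preincubation, 10 min reaction at room temperature, TCA stop, scintillation count, nonlinear-regression IC₅₀.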

[38] = target: Mitogen-activated protein kinase 14 (Homo sapiens, UniProt Q16539); assay: Inhibition of N-terminal FLAG-tagged p38alpha expressed in baculovirus after 5 mins by scintillation counter
[39] = target: Insulin receptor (Homo sapiens, UniProt P06213); assay: Inhibition of INSR after 5 mins; how it was run: as §2
[40] = target: Tyrosine-protein kinase ZAP-70 (Homo sapiens, UniProt P43403); assay: Inhibition of ZAP70 after 5 mins; how it was run: as §2
[41] = target: Aurora kinase B (Homo sapiens, UniProt Q96GD4); assay: Inhibition of N-terminal His6-tagged Aurora B expressed in baculovirus after 5 mins by scintillation counter

CC(C)(C(=O)NCCn1ccc2ncnc(Nc3ccc(Oc4cccc(Cl)c4)c(Cl)c3)c21)S(C)(=O)=O
Papp B→A at 10 µM [1]: 7.69 ×10⁻⁶ cm/s | T/C [2]: 24% | GI50 [3]: 56 nM | Papp A→B at 10 µM [4]: 2.85 ×10⁻⁶ cm/s | microsomal CLint at 1 µM [5]: 21 µL/min/mg

CC(C)(C(=O)NCCn1ccc2ncnc(Nc3ccc(Oc4cccc(Cl)c4)c(Cl)c3)c21)S(C)(=O)=O.Cc1ccc(S(=O)(=O)O)cc1
IC50 [6]: 5.1 µM | IC50 [7]: > 10 µM | IC50 [8]: > 10 µM | IC50 [9]: > 10 µM | T/C [10]: 41% | IC50 [11]: > 10 µM | IC50 [12]: 3.3 µM | IC50 [13]: 980 nM | IC50 [14]: > 10 µM | IC50 [15]: > 10 µM | IC50 [16]: 3.6 µM | IC50 [17]: > 10 µM | IC50 [18]: > 10 µM | IC50 [19]: > 10 µM | IC50 [20]: > 10 µM | IC50 [21]: > 10 µM | T/C [22]: -1% | IC50 [23]: 3.9 µM | IC50 [24]: > 10 µM | IC50 [25]: > 10 µM | IC50 [26]: > 10 µM | IC50 [27]: > 10 µM | IC50 [28]: > 10 µM | IC50 [29]: > 10 µM | IC50 [30]: > 10 µM | IC50 [31]: > 10 µM | T/C [32]: 0% | IC50 [33]: > 10 µM | IC50 [34]: > 10 µM | IC50 [35]: > 10 µM | T/C [36]: 41% | IC50 [37]: 160 nM | IC50 [38]: > 10 µM | IC50 [39]: > 10 µM | IC50 [40]: > 10 µM | IC50 [41]: 500 nM

CC(C)(O)CC(=O)NCCn1ccc2ncnc(Nc3ccc(Oc4cccc(C(F)(F)F)c4)c(Cl)c3)c21 [TAK-285]
Papp B→A at 10 µM [1]: 6.87 ×10⁻⁶ cm/s | T/C [10]: 44% | T/C [2]: 29% | Papp A→B at 10 µM [4]: 5.05 ×10⁻⁶ cm/s | T/C [22]: -12% | T/C [32]: 11% | T/C [36]: 14%
